# Reference: ChEMBL document CHEMBL4665913, “Discovery of CA-4948, an Orally Bioavailable IRAK4 Inhibitor for Treatment of Hematologic Malignancies” (ACS Med Chem Lett, 2020)
# Tests used:
# [1] = Metabolic stability in mouse liver microsomes assessed as parent compound remaining at 1 uM measured upto 60 mins in presence of NADPH by LC-MS/MS analysis; format: ADME, Microsome; conditions: read-out: Stabilty
# [2] = Metabolic stability in rat liver microsomes assessed as parent compound remaining at 1 uM measured upto 60 mins in presence of NADPH by LC-MS/MS analysis; format: ADME, Microsome; conditions: read-out: Stabilty
# [3] = Metabolic stability in human liver microsomes assessed as parent compound remaining at 1 uM measured upto 60 mins in presence of NADPH by LC-MS/MS analysis; format: ADME, Microsome; conditions: read-out: Stabilty
# [4] = Initial plasma concentration in CD1 mouse at 3 mg/kg, iv by LC-MS/MS analysis; format: ADME, organism-based
# [5] = Initial plasma concentration in Wistar rat at 3 mg/kg, iv by LC-MS/MS analysis; format: ADME, organism-based
# [6] = Initial plasma concentration in dog at 1 mg/kg, iv by LC-MS/MS analysis; format: ADME, organism-based, Canis lupus familiaris
# [7] = AUC (0 to t) in CD-1 mouse at 3 mg/kg, iv measured up to 24 hrs by LC-MS/MS analysis; format: ADME, organism-based; parameters: route intravenous, dose 3 mg/kg, time <=24; conditions: in vivo
# [8] = AUC (0 to t) in Wistar rat at 3 mg/kg, iv measured up to 24 hrs by LC-MS/MS analysis; format: ADME, organism-based; parameters: route intravenous, dose 3 mg/kg, time <=24; conditions: in vivo
# [9] = AUC (0 to t) in dog at 1 mg/kg, iv measured up to 24 hrs by LC-MS/MS analysis; format: ADME, organism-based, Canis lupus familiaris; parameters: route intravenous, dose 1 mg/kg, time <=24; conditions: in vivo
# [10] = Volume of distribution in CD1 mouse at 3 mg/kg, iv measured up to 24 hrs by LC-MS/MS analysis; format: ADME, organism-based; conditions: in vivo
# [11] = Volume of distribution in Wistar rat at 3 mg/kg, iv measured up to 24 hrs by LC-MS/MS analysis; format: ADME, organism-based; conditions: in vivo
# [12] = Volume of distribution in dog at 1 mg/kg, iv measured up to 24 hrs by LC-MS/MS analysis; format: ADME, organism-based, Canis lupus familiaris; conditions: in vivo
# [13] = Clearance in CD1 mouse at 3 mg/kg, iv measured up to 24 hrs by LC-MS/MS analysis; format: ADME, organism-based; conditions: in vivo
# [14] = Clearance in Wistar rat at 3 mg/kg, iv measured up to 24 hrs by LC-MS/MS analysis; format: ADME, organism-based; conditions: in vivo
# [15] = Clearance in dog at 1 mg/kg, iv measured up to 24 hrs by LC-MS/MS analysis; format: ADME, organism-based, Canis lupus familiaris; conditions: in vivo
# [16] = Half life in CD1 mouse at 3 mg/kg, iv measured up to 24 hrs by LC-MS/MS analysis; format: ADME, organism-based; conditions: in vivo
# [17] = Half life in Wistar rat at 3 mg/kg, iv measured up to 24 hrs by LC-MS/MS analysis; format: ADME, organism-based; conditions: in vivo
# [18] = Half life in dog at 1 mg/kg, iv measured up to 24 hrs by LC-MS/MS analysis; format: ADME, organism-based, Canis lupus familiaris; conditions: in vivo
# [19] = Cmax in CD1 mouse at 10 mg/kg, po measured up to 24 hrs by LC-MS/MS analysis; format: ADME, organism-based; parameters: route oral, dose 10 mg/kg, time <=24; conditions: in vivo
# [20] = Cmax in Wistar rat at 10 mg/kg, po measured up to 24 hrs by LC-MS/MS analysis; format: ADME, organism-based; parameters: route oral, dose 10 mg/kg, time <=24; conditions: in vivo
# [21] = Cmax in dog at 10 mg/kg, po measured up to 24 hrs by LC-MS/MS analysis; format: ADME, organism-based, Canis lupus familiaris; parameters: route oral, dose 10 mg/kg, time <=24; conditions: in vivo
# [22] = AUC (0 to t) in CD-1 mouse at 10 mg/kg, po measured up to 24 hrs by LC-MS/MS analysis; format: ADME, organism-based; parameters: route oral, dose 10 mg/kg, time <=24; conditions: in vivo
# [23] = AUC (0 to t) in Wistar rat at 10 mg/kg, po measured up to 24 hrs by LC-MS/MS analysis; format: ADME, organism-based; parameters: route oral, dose 10 mg/kg, time <=24; conditions: in vivo
# [24] = AUC (0 to t) in dog at 10 mg/kg, po measured up to 24 hrs by LC-MS/MS analysis; format: ADME, organism-based, Canis lupus familiaris; parameters: route oral, dose 10 mg/kg, time <=24; conditions: in vivo
# [25] = Tmax in CD1 mouse at 10 mg/kg, po measured up to 24 hrs by LC-MS/MS analysis; format: ADME, organism-based; conditions: in vivo
# [26] = Tmax in Wistar rat at 10 mg/kg, po measured up to 24 hrs by LC-MS/MS analysis; format: ADME, organism-based; conditions: in vivo
# [27] = Tmax in dog at 10 mg/kg, po measured up to 24 hrs by LC-MS/MS analysis; format: ADME, organism-based, Canis lupus familiaris; conditions: in vivo
# [28] = Oral bioavailability in CD1 mouse at 10 mg/kg measured up to 24 hrs by LC-MS/MS analysis; format: ADME, organism-based; conditions: in vivo
# [29] = Oral bioavailability in Wistar rat at 10 mg/kg measured up to 24 hrs by LC-MS/MS analysis; format: ADME, organism-based; conditions: in vivo
# [30] = Oral bioavailability in dog at 10 mg/kg measured up to 24 hrs by LC-MS/MS analysis; format: ADME, organism-based, Canis lupus familiaris; conditions: in vivo
# [31] = Drug concentration in human OCI-LY3 cells xenografted SCID Beige mouse plasma at 25 mg/kg, po administered via gavage for 14 days and measured at 2 hrs post last dose by LC-MS/MS analysis; format: ADME, organism-based; conditions: time 14 day
# Summary of the method: (§1)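 Xenograft-bearing mice (OCI-Ly3) were given oral doses of 25, 50, 100 or 200 mg/kg once daily. Plasma and tumor were collected 2 h after the final dose on day 15. Results are reported as mean plasma concentration (ng/mL) and mean tumor concentration (ng/g) for each dose group.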
# [32] = Drug concentration in human OCI-LY3 cells xenografted SCID Beige mouse tumor at 25 mg/kg, po administered via gavage for 14 days and measured at 2 hrs post last dose by LC-MS/MS analysis; format: ADME, organism-based, Neoplasm; conditions: time 14 day, read-out: Ct; summary of the method: as §1
# [33] = Drug concentration in human OCI-LY3 cells xenografted SCID Beige mouse plasma at 50 mg/kg, po administered via gavage for 14 days and measured at 2 hrs post last dose by LC-MS/MS analysis; format: ADME, organism-based; conditions: time 14 day; summary of the method: as §1
# [34] = Drug concentration in human OCI-LY3 cells xenografted SCID Beige mouse tumor at 50 mg/kg, po administered via gavage for 14 days and measured at 2 hrs post last dose by LC-MS/MS analysis; format: ADME, organism-based, Neoplasm; conditions: time 14 day, read-out: Ct; summary of the method: as §1
# [35] = Drug concentration in human OCI-LY3 cells xenografted SCID Beige mouse plasma at 100 mg/kg, po administered via gavage for 14 days and measured at 2 hrs post last dose by LC-MS/MS analysis; format: ADME, organism-based; conditions: time 14 day; summary of the method: as §1
# [36] = Drug concentration in human OCI-LY3 cells xenografted SCID Beige mouse tumor at 100 mg/kg, po administered via gavage for 14 days and measured at 2 hrs post last dose by LC-MS/MS analysis; format: ADME, organism-based, Neoplasm; conditions: time 14 day, read-out: Ct; summary of the method: as §1
# [37] = Drug concentration in human OCI-LY3 cells xenografted SCID Beige mouse plasma at 200 mg/kg, po administered via gavage for 14 days and measured at 2 hrs post last dose by LC-MS/MS analysis; format: ADME, organism-based; conditions: time 14 day; summary of the method: as §1
# [38] = Drug concentration in human OCI-LY3 cells xenografted SCID Beige mouse tumor at 200 mg/kg, po administered via gavage for 14 days and measured at 2 hrs post last dose by LC-MS/MS analysis; format: ADME, organism-based, Neoplasm; conditions: time 14 day, read-out: Ct; summary of the method: as §1
# [39] = Fraction unbound in human OCI-LY3 cells xenografted SCID Beige mouse plasma at 200 mg/kg, po after 24 hrs by equilibrium dialysis method; format: ADME, organism-based; conditions: in vivo
# Summary of the method: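 Mouse plasma protein binding is the mean of 2 determinations. It was applied to the plasma exposures at 12 and 24 h in the OCI-Ly3 PK/PD study to estimate unbound plasma levels.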
# in vitro = conditions: human, Caco-2
structure (smiles),measurement,setting,value
Cc1cc(-c2nc(C(=O)Nc3cc4oc(N5CCOCC5)nc4nc3N3CC[C@@H](O)C3)co2)ccn1 [EMAVUSERTIB],"remaining at 1 h, 1 µM",[1],> 95%
same,"remaining at 1 h, 1 µM",[2],> 95%
same,"remaining at 1 h, 1 µM",[3],> 95%
same,C0,[4],7480 ng/mL
same,C0,[5],27700 ng/mL
same,C0,[6],1960 ng/mL
same,AUC(0-t) at 24 h,[7],5270 ng·h/mL
same,AUC(0-t) at 24 h,[8],112000 ng·h/mL
same,AUC(0-t) at 24 h,[9],6060 ng·h/mL
same,Vd,[10],0.661 L/kg
same,Vd,[11],2 L/kg
same,Vd,[12],0.5 L/kg
same,clearance,[13],9.27 mL/min/kg
same,CL,[14],0.4 mL/min/kg
same,clearance,[15],3.1 mL/min/kg
same,half-life,[16],2.6 h
same,t1/2,[17],5.3 h
same,half-life,[18],2.6 h
same,Cmax,[19],6620 ng/mL
same,Cmax,[20],22100 ng/mL
same,Cmax,[21],12800 ng/mL
same,AUC(0-t) at 24 h,[22],12500 ng·h/mL
same,AUC(0-t) at 24 h,[23],171000 ng·h/mL
same,AUC(0-t) at 24 h,[24],86500 ng·h/mL
same,Tmax,[25],0.5 h
same,Tmax,[26],1.2 h
same,Tmax,[27],1.17 h
same,bioavailability,[28],71%
same,bioavailability,[29],46%
same,bioavailability,[30],100%
same,concentration at 336 h,[31],5080 ng/mL
same,concentration at 336 h,[32],2670 ng/g
same,concentration at 336 h,[33],11600 ng/mL
same,concentration at 336 h,[34],8290 ng/g
same,concentration at 336 h,[35],23300 ng/mL
same,concentration at 336 h,[36],17900 ng/g
same,concentration at 336 h,[37],39100 ng/mL
same,concentration at 336 h,[38],37000 ng/g
same,Cp(f),[39],49.3 ng/mL
same,"Papp A→B at 2 h, 10 µM",in vitro,8.9 ×10⁻⁶ cm/s
Cc1cc(-c2nc(C(=O)Nc3cc4oc(N5CCOCC5)nc4nc3N3CC[C@@H](N)C3)co2)ccn1,"remaining at 1 h, 1 µM",[1],82%
same,"remaining at 1 h, 1 µM",[2],> 95%
same,"remaining at 1 h, 1 µM",[3],> 95%
same,"Papp A→B at 2 h, 10 µM",in vitro,1 ×10⁻⁶ cm/s
Cc1cc(-c2nc(C(=O)Nc3cc4oc(N5CCOCC5)nc4nc3N3CCC(F)CC3)co2)ccn1,"remaining at 1 h, 1 µM",[1],50%
same,"remaining at 1 h, 1 µM",[2],68%
same,"remaining at 1 h, 1 µM",[3],69%
Nc1ccc(-c2cccc(C(=O)Nc3ccc4nc(N5CCOCC5)oc4c3)n2)cn1,"Papp A→B at 2 h, 10 µM",in vitro,21.4 ×10⁻⁶ cm/s
Cc1cc(-c2nc(C(=O)Nc3cc4oc(N5CCOCC5)nc4nc3N3CCC(O)CC3)co2)ccn1,"remaining at 1 h, 1 µM",[1],> 95%
same,"remaining at 1 h, 1 µM",[2],> 95%
same,"remaining at 1 h, 1 µM",[3],> 95%
same,"Papp A→B at 2 h, 10 µM",in vitro,13.5 ×10⁻⁶ cm/s
CCC1(O)CCCN(c2nc3nc(N4CCOCC4)oc3cc2NC(=O)c2coc(-c3ccnc(C)c3)n2)C1 (stereo unspecified),"remaining at 1 h, 1 µM",[1],91%
same,"remaining at 1 h, 1 µM",[2],> 95%
same,"remaining at 1 h, 1 µM",[3],> 95%
same,"Papp A→B at 2 h, 10 µM",in vitro,8.5 ×10⁻⁶ cm/s
